Measurements published in ChEMBL document CHEMBL1129642, “Design, synthesis, and evaluation of 2 beta-alkenyl penam sulfone acids as inhibitors of beta-lactamases” (J Med Chem, 1996).
Active and inactive are the calls of the source. The calls are words filed in the database; no cut-off is given here.

Legend:
[1] = (§1) Compound was tested for inhibition of TEM-1, class A of beta-lactamases.; assay type: functional, Escherichia coli
[2] = Compound was tested for inhibition of pTEM-3 from Escherichia coli in combination with Ceftriaxone; assay type: functional
Summary of the method: (§2)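 MICs determined by serial 2-fold dilution in Mueller-Hinton broth with an inoculum of approximately 10⁵ cfu/mL. The test compound was combined with ceftriaxone.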

Pseudomonas aeruginosa [3] = assay: Compound was tested for inhibition of Pseudomonas aeruginosa 18SH in combination with Ceftriaxone; assay type: functional; summary of the method: as §2
Enterobacter cloacae [4] = assay: (§3) Compound was tested for inhibition of Ent. cloacae 908R in combination with Ceftriaxone; assay type: functional, organism-based; summary of the method: as §2
[5] = Compound was tested for inhibition of pTEM-4 from Escherichia coli in combination with Ceftriaxone; assay type: functional; summary of the method: as §2
Bacillus licheniformis = assay: Compound was tested for inhibition of Bacillus licheniformis 749/C, class A of beta-Lactamases.; assay type: functional, organism-based
Citrobacter freundii [6] = assay: Compound was tested for inhibition of Citrobacter freundii 1928 in combination with Ceftriaxone; assay type: functional; summary of the method: as §2
[7] = (§4) Compound was tested for inhibition of TEM-3, class A of beta-lactamases.; assay type: functional, Escherichia coli
Citrobacter freundii [8] = assay: Compound was tested for inhibition of Citrobacter freundii 1928 in combination with Ceftriaxone (expressed in MIC).; assay type: functional, organism-based
Pseudomonas aeruginosa [9] = assay: Compound was tested for inhibition of Pseudomonas aeruginosa 18SH in combination with Ceftriaxone (expressed in MIC).; assay type: functional, organism-based; summary of the method: as §2
Enterobacter cloacae [10] = assay: Compound was tested for inhibition of Ent. cloacae 908R in combination with Ceftriaxone (expressed in MIC).; assay type: functional, organism-based; summary of the method: as §2
[11] = target: PBP3 from Escherichia coli (K-12) (Escherichia coli, UniProt P0AD68); assay: Compound was tested for inhibition of Penicillin-binding protein 3 from Escherichia coli.
Beta-lactamase [12] = target: T1, Beta-lactamase (Bacillus licheniformis, UniProt P00808); assay: Compound was tested for inhibition of Beta-lactamase from Bacillus licheniformis 749/C
Beta-lactamase TEM [13] = target: T2, Beta-lactamase TEM (Escherichia coli, UniProt P62593); assay: Compound was tested for inhibition of Beta-lactamase from RTEM-1
Beta-lactamase [14] = target: Beta-lactamase (Staphylococcus aureus, UniProt P00807); assay: Compound was tested for inhibition of Beta-lactamase from Staphylococcus aureus PCI
Citrobacter freundii [15] = assay: Compound was tested for the half saturation constant derived from concentration dependence studies in Citrobacter freundii; assay type: functional
Summary of the method: (§5)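 Purified β-lactamases (C. freundii 1928, E. coli SNO3, TEM-3, SHV-2) reacted with inhibitor. K_S is the half-saturation constant for forming the acyl-enzyme complex, taken from the concentration dependence of that reaction. It was obtained together with the acylation rate k_on and the acyl-enzyme breakdown rate k_off, using previously published kinetic methods.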

Beta-lactamase [16] = target: T3, Beta-lactamase (Pseudomonas aeruginosa (strain ATCC 15692 / PAO1 / 1C / PRS 101 / LMG12228), UniProt P24735); assay: Compound was tested for inhibition of Beta-lactamase from Pseudomonas aeruginosa GN10362
Beta-lactamase L1 = Beta-lactamase L1 (Stenotrophomonas maltophilia, UniProt P52700); assay: Compound was tested for inhibition of Beta-lactamase from Xanthomonas maltophila 328
Beta-lactamase pse-1 = Beta-lactamase pse-1 (Escherichia coli, UniProt Q2V0Y6); assay: Compound was tested for inhibition of Beta-lactamase from PSE-1
Escherichia coli [17] = assay: Compound was tested for the half saturation constant derived from concentration dependence studies in Escherichia coli TEM-3.; assay type: functional; summary of the method: as §5
[18] = target: Metallo-beta-lactamase type 2 (Bacteroides fragilis, UniProt P25910); assay: Compound was tested for inhibition of Beta-lactamase from Bacteroides fragilis BF 101
Escherichia coli [19] = assay: Compound was tested for the half saturation constant derived from concentration dependence studies in Escherichia coli SNO3.; assay type: functional; summary of the method: as §5
Beta-lactamase [20] = target: T3, Beta-lactamase; assay: Compound was tested for inhibition of Beta-lactamase from Pseudomonas aeruginosa MK-1184
Beta-lactamase TEM [21] = target: T2, Beta-lactamase TEM; assay: Compound was tested for inhibition of Beta-lactamase from RTEM-2
Escherichia coli [22] = assay: Compound was tested for the half saturation constant derived from concentration dependence studies in Escherichia coli SHV-2.; assay type: functional; summary of the method: as §5
Beta-lactamase SHV-1 = Beta-lactamase SHV-1 (Escherichia coli, UniProt P0AD63); assay: Compound was tested for inhibition of Beta-lactamase from SHV-2
Beta-lactamase OXA-1 = Beta-lactamase OXA-1 (Escherichia coli, UniProt P13661); assay: Compound was tested for inhibition of Beta-lactamase from OXA-1
[23] = target: Penicillin-binding protein 2b (Staphylococcus aureus, UniProt Q9XDB3); assay: Compound was tested for inhibition of Penicillin-binding protein 3 from Staphylococcus aureus (Schoch).
Summary of the method: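 Competition for penicillin binding measured on S. aureus Schoch membrane fragments with 14C-labelled benzylpenicillin as the probe. The value is the IC50 (µM) for the PBP 3 band.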

[24] = (§6) Compound was tested for inhibition of pTEM-3 from Escherichia coli in combination with Ceftriaxone (expressed in MIC).; assay type: functional
[25] = (§7) Compound was tested for inhibition of pTEM-4 from Escherichia coli in combination with Ceftriaxone (not active).; assay type: functional
Enterobacter cloacae [26] = assay: as §3; assay type: functional; summary of the method: as §2
Citrobacter freundii [27] = assay: Compound was tested for inhibition of Citrobacter freundii 1928 in combination with Ceftriaxone; Not active; assay type: functional, organism-based; summary of the method: as §2
[28] = as §7; summary of the method: as §2
Beta-lactamase [29] = target: T3, Beta-lactamase; assay: Compound was tested for inhibition of Pseudomonas aeruginosa 18SH, class C of Beta-lactamase
[30] = target: T4, Penicillin-binding protein 1B (Escherichia coli K-12, UniProt P02919); assay: Compound was tested for inhibition of Penicillin-binding protein 1b from Escherichia coli.
T4 sequence (P02919 whole entry): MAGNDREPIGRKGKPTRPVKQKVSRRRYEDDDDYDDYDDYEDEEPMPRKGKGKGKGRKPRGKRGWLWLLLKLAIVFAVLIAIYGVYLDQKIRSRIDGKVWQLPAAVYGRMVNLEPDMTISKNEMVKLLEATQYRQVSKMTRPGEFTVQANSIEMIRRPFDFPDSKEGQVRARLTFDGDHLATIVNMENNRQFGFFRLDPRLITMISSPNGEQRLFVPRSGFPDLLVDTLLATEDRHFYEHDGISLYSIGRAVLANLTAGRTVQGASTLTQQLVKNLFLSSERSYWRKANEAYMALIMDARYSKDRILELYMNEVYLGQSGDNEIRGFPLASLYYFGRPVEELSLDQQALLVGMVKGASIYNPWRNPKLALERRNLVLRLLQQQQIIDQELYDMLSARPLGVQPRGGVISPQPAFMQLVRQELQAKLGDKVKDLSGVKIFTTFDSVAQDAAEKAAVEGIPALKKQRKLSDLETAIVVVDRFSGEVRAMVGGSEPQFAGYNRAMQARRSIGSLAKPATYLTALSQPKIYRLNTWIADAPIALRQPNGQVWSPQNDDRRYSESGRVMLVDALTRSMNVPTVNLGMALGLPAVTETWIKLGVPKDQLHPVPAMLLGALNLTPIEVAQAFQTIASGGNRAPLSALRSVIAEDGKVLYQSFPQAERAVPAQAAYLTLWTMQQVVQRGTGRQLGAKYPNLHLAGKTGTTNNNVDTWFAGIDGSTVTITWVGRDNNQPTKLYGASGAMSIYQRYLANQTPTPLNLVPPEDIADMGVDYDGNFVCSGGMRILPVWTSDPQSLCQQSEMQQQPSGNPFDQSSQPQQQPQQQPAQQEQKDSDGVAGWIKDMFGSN
Summary of the method: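 Penicillin binding was assayed on membrane fragments from E. coli W3110 or S. aureus Schoch, using ¹⁴C-labeled benzylpenicillin as the probe. IC₅₀ values are reported in µM.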

[31] = as §6; summary of the method: as §2
[32] = Compound was tested for inhibition of Penicillin-binding protein 1 from Staphylococcus aureus (Schoch).
[33] = target: Penicillin-binding protein 4 (Staphylococcus aureus, UniProt P72355); assay: Compound was tested for inhibition of Penicillin-binding protein 4 from Staphylococcus aureus (Schoch).
Beta-lactamase [34] = target: Beta-lactamase (Citrobacter freundii, UniProt P05193); assay: Compound was tested for inhibition of Citrobacter freundii 1928, class C of Beta-lactamase
Beta-lactamase [35] = target: T1, Beta-lactamase; assay: Compound was tested for inhibition of Bacillus licheniformis 749/C, class A of Beta-lactamase
[36] = as §1; set-up: species or system Escherichia coli
[37] = as §4; set-up: species or system Escherichia coli
[38] = target: Peptidoglycan D,D-transpeptidase MrdA (Escherichia coli K-12, UniProt P0AD65); assay: Compound was tested for inhibition of Penicillin-binding protein 2 from Escherichia coli.
Beta-lactamase [39] = target: Beta-lactamase (Escherichia coli K-12, UniProt P00811); assay: Compound was tested for inhibition of Escherichia coli AmpC, class C of Beta-lactamase
Sequence of Beta-lactamase (Escherichia coli K-12, UniProt P00811) (P00811 whole entry): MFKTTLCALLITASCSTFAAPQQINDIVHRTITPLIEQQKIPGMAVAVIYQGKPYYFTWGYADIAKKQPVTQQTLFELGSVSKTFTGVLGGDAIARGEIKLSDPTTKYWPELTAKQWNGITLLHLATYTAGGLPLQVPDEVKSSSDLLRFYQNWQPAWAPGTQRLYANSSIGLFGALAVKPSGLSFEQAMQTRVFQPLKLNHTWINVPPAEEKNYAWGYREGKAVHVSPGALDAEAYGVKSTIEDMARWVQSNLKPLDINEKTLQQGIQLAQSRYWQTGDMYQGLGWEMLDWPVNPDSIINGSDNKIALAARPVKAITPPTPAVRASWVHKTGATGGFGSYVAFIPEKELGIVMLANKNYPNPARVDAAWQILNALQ

T3 sequence (P24735 whole entry): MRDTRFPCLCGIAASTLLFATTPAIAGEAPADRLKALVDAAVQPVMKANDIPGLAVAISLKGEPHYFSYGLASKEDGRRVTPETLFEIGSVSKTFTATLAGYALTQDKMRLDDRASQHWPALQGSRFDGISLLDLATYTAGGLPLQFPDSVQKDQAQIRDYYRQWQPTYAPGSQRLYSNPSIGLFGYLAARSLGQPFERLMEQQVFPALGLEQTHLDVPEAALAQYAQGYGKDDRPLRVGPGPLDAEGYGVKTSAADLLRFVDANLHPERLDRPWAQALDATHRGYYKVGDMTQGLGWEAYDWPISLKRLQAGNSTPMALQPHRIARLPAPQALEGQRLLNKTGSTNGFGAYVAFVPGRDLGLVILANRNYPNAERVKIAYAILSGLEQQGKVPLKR
T2 sequence (P62593 whole entry): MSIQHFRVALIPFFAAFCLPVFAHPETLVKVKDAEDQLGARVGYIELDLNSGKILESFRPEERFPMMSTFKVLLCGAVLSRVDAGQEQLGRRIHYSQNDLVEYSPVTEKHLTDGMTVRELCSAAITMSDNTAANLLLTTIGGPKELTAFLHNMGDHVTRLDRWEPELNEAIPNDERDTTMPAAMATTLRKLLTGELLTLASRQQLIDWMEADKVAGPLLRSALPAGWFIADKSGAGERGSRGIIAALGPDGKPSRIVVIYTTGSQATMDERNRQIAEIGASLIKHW
T1 sequence (P00808 whole entry): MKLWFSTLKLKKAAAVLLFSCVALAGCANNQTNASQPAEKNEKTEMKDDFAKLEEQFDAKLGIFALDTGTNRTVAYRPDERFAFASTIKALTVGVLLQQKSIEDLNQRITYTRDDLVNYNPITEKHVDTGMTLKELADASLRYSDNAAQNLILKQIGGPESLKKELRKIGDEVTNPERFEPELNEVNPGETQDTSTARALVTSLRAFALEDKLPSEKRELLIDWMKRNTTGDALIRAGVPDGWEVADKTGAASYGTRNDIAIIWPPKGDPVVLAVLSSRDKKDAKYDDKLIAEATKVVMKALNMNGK
Sequence of Beta-lactamase L1 (P52700 whole entry): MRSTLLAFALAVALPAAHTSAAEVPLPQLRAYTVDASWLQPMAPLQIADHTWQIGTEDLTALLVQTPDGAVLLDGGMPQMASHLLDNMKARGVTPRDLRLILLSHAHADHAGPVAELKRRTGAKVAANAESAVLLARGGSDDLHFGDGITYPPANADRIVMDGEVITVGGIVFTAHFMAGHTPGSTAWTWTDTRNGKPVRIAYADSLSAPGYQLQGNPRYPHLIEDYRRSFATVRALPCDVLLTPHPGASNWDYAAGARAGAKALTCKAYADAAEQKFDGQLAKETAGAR
Sequence of Beta-lactamase (Staphylococcus aureus, UniProt P00807) (P00807 whole entry): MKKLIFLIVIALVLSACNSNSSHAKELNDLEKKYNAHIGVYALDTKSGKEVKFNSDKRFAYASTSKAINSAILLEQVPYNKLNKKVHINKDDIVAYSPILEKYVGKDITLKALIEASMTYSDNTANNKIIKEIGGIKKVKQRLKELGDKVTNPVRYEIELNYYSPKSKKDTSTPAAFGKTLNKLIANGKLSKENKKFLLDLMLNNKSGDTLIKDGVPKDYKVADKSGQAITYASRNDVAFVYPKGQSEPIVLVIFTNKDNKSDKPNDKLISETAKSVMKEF
Sequence of Beta-lactamase OXA-1 (P13661 whole entry): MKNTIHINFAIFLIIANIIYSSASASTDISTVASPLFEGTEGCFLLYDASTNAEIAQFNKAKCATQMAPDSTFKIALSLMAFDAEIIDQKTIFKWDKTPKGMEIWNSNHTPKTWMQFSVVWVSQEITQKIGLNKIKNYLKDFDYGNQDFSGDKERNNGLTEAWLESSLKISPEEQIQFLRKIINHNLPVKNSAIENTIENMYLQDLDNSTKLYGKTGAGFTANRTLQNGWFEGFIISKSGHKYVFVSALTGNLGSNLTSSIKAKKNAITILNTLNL
Sequence of Beta-lactamase (Citrobacter freundii, UniProt P05193) (P05193 whole entry): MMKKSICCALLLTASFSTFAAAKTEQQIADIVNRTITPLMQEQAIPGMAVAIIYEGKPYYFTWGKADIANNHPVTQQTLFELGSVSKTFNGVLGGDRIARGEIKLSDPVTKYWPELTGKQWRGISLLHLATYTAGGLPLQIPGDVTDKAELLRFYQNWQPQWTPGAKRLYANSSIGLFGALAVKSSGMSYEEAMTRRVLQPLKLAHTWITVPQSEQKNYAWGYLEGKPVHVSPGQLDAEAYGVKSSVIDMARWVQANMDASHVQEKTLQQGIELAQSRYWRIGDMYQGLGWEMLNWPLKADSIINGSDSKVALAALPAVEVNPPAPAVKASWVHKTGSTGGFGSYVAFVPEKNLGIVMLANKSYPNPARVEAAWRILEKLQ
Sequence of PBP3 from Escherichia coli (K-12) (P0AD68 whole entry, looked up): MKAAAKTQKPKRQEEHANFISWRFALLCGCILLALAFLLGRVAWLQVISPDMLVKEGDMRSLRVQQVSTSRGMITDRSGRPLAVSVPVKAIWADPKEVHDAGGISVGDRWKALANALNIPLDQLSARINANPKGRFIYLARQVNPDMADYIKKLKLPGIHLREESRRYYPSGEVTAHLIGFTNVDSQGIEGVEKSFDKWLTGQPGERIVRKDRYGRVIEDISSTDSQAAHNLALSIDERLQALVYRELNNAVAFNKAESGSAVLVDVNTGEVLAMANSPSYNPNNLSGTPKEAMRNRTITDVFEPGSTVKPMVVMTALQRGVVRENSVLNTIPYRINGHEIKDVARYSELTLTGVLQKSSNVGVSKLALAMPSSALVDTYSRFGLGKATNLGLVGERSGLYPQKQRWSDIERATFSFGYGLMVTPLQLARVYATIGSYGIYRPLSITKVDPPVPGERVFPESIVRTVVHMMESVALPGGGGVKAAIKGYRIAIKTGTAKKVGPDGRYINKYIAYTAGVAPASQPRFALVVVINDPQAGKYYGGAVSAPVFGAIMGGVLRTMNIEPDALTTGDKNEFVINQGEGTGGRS
Sequence of Beta-lactamase SHV-1 (P0AD63 22-286 limits assumed): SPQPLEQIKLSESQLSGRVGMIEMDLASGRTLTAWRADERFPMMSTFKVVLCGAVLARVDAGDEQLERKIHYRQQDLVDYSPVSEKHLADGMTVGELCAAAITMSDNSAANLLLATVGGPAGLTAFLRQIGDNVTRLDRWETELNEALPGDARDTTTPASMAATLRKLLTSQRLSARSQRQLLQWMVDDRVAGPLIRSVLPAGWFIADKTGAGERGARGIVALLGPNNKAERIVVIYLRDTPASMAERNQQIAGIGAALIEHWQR
Sequence of Beta-lactamase pse-1 (Q2V0Y6 whole entry): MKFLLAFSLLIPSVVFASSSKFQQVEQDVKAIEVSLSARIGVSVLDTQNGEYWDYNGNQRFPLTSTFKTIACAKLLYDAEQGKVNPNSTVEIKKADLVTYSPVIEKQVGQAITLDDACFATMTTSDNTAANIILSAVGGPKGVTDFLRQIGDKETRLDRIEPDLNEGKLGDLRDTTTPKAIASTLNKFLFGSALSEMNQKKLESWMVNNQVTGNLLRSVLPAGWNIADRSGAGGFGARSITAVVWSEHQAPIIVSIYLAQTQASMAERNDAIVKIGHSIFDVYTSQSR
Sequence of Peptidoglycan D,D-transpeptidase MrdA (P0AD65 whole entry): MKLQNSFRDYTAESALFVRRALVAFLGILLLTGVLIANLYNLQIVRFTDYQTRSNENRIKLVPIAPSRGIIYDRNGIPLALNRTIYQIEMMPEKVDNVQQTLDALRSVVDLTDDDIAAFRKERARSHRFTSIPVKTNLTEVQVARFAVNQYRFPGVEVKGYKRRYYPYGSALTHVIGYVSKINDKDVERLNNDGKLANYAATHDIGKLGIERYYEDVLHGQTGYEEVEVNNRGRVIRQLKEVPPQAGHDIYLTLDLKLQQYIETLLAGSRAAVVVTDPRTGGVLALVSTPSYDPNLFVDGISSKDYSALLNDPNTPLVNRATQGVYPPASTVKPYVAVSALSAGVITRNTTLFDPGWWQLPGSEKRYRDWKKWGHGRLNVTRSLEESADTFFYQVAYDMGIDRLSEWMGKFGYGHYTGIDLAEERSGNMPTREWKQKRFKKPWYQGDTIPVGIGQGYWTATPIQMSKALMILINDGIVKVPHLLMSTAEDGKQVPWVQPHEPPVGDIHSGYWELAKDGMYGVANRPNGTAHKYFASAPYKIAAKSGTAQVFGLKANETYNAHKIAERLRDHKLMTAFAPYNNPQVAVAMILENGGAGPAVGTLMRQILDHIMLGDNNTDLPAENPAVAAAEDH
Sequence of Metallo-beta-lactamase type 2 (P25910 whole entry): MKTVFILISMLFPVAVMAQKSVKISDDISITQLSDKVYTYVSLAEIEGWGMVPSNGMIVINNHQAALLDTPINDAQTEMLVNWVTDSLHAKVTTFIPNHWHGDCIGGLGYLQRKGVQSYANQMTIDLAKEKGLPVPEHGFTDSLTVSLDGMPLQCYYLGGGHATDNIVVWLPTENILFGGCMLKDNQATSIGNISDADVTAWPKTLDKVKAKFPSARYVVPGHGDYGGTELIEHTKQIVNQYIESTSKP

C[C@]1(/C=C/COC(N)=O)[C@H](C(=O)O)N2C(=O)C[C@H]2S1(=O)=O
IC50 [1]: 9.1 µM | MIC [2]: 1 µg/mL | MIC (Pseudomonas aeruginosa [3]): 8 µg/mL | MIC (Enterobacter cloacae [4]): 8 µg/mL | MIC [5]: 4 µg/mL | IC50 (Bacillus licheniformis): 6.5 µM | MIC (Citrobacter freundii [6]): 4 µg/mL | IC50 [7]: 0.76 µM

C[C@]1(/C=C\C#N)[C@H](C(=O)O)N2C(=O)C[C@H]2S1(=O)=O
MIC (Citrobacter freundii [8]): 2 µg/mL | MIC (Pseudomonas aeruginosa [9]): 16 µg/mL | MIC (Enterobacter cloacae [10]): 4 µg/mL | IC50 (Bacillus licheniformis): 0.32 µM

C[C@]1(C=CC#N)[C@H](C(=O)O)N2C(=O)C[C@H]2S1(=O)=O [Ro-481220]
IC50 [11]: > 340 µM | IC50 (Beta-lactamase [12]): 0.32 µM | MIC (Citrobacter freundii [8]): 1 µg/mL | IC50 (Beta-lactamase TEM [13]): 1.07 µM | IC50 (Beta-lactamase [14]): 0.25 µM | Ks (Citrobacter freundii [15]): 125 µM | MIC (Pseudomonas aeruginosa [9]): 4 µg/mL | MIC (Enterobacter cloacae [10]): 1 µg/mL | IC50 (Beta-lactamase [16]): 0.86 µM | IC50 (Beta-lactamase L1): 24 µM | IC50 (Beta-lactamase pse-1): 0.09 µM | Ks (Escherichia coli [17]): 0.56 µM | IC50 (Bacillus licheniformis): 0.32 µM | IC50 [18]: 200 µM | Ks (Escherichia coli [19]): 377 µM | IC50 (Beta-lactamase [20]): 1.97 µM | IC50 (Beta-lactamase TEM [21]): 0.98 µM | Ks (Escherichia coli [22]): 2.3 µM | IC50 (Beta-lactamase SHV-1): 0.54 µM | IC50 (Beta-lactamase OXA-1): 0.1 µM | IC50 [23]: 170 µM

CC(=O)/C=C\[C@@]1(C)[C@H](C(=O)O)N2C(=O)C[C@H]2S1(=O)=O
IC50 [1]: 10 µM | MIC (Citrobacter freundii [8]): 1 µg/mL | MIC (Pseudomonas aeruginosa [9]): 32 µg/mL | MIC (Enterobacter cloacae [10]): 2 µg/mL | IC50 (Bacillus licheniformis): 3.9 µM | MIC [24]: 0.25 µg/mL | IC50 [7]: 0.42 µM | MIC [25]: 2 µg/mL

C[C@]1(C=CC(N)=O)[C@H](C(=O)O)N2C(=O)C[C@H]2S1(=O)=O
IC50 [1]: 13 µM | MIC [2]: < 0.25 µg/mL | MIC (Pseudomonas aeruginosa [3]): 16 µg/mL | MIC (Enterobacter cloacae [26]): 8 µg/mL | MIC [5]: 0.5 µg/mL | IC50 (Bacillus licheniformis): 6 µM | NA (Citrobacter freundii [27]): inactive | IC50 [7]: 0.054 µM

C[C@]1(C=CCO)[C@H](C(=O)[O-])N2C(=O)C[C@H]2S1(=O)=O.[Na+]
IC50 [1]: 6.5 µM | MIC [2]: 0.5 µg/mL | MIC (Pseudomonas aeruginosa [3]): 16 µg/mL | MIC (Enterobacter cloacae [26]): 8 µg/mL | MIC [5]: 2 µg/mL | IC50 (Bacillus licheniformis): 3.6 µM | MIC (Citrobacter freundii [6]): 8 µg/mL | IC50 [7]: 0.6 µM

C[C@]1(/C=C/C[n+]2ccccc2)[C@H](C(=O)O)N2C(=O)C[C@H]2S1(=O)=O
MIC [28]: 0.5 µg/mL | IC50 (Beta-lactamase [29]): 75 µM | IC50 [30]: > 10000 µM | MIC [31]: 0.25 µg/mL | MIC (Pseudomonas aeruginosa [9]): > 16 µg/mL | MIC (Enterobacter cloacae [10]): 8 µg/mL | IC50 [32]: 15 µM | IC50 [33]: 15 µM | IC50 (Beta-lactamase [34]): 16 µM | IC50 (Beta-lactamase [35]): 1.8 µM | IC50 [36]: 3.6 µM | IC50 [37]: 0.14 µM | IC50 [38]: 297 µM | IC50 (Beta-lactamase [39]): 330 µM

C[C@]1(/C=C\Cl)[C@H](C(=O)[O-])N2C(=O)C[C@H]2S1(=O)=O.[Na+]
IC50 [1]: 5.6 µM | MIC [2]: 0.25 µg/mL | MIC (Pseudomonas aeruginosa [3]): 4 µg/mL | MIC (Enterobacter cloacae [26]): 4 µg/mL | MIC [5]: 1 µg/mL | IC50 (Bacillus licheniformis): 6.6 µM | MIC (Citrobacter freundii [6]): 4 µg/mL | IC50 [7]: 0.06 µM
